From ChEMBL document CHEMBL1932946, “Design, synthesis and anticonvulsant evaluation of novel N-(4-substituted phenyl)-2-[4-(substituted) benzylidene]-hydrazinecarbothio amides” (Eur J Med Chem, 2012)
Active and inactive are the calls of the source.

Tests used:
Mus musculus [1] = experiment: Anticonvulsant activity in ip dosed albino CF-1 mouse assessed as protection against maximal electroshock-induced seizures after 2 hrs; type: functional; conditions: albino CF-1, ip, read-out: MED
In short: (§1)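 Male CF-1 mice (18–25 g) received compound suspended in 0.5% methyl cellulose, i.p. at 30, 100 or 300 mg/kg. A 60 Hz alternating current (50 mA, 0.2 s) was delivered through corneal electrodes primed with 0.5% tetracaine HCl. Protection was defined as abolition of the hind limb tonic extensor component. The value reported is the minimum dose active in half or more of mice.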

Mus musculus [2] = experiment: Anticonvulsant activity in albino CF-1 mouse assessed as protection against subcutaneous metrazol-induced seizure at 300 mg/kg, ip after 4 hrs; type: functional, organism-based; parameters: dose 300 mg/kg
In short: (§2)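 Mice (male CF-1 albino, 18–25 g) pretreated i.p. with 30, 100 or 300 mg/kg in 0.5% methyl cellulose. Metrazol, at a dose convulsing 97% of animals, injected subcutaneously into the loose skin fold at the midline of the neck. Animals isolated and watched for 30 min for absence of seizure. Minimum dose active in half or more of mice recorded.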

Mus musculus [3] = experiment: Anticonvulsant activity in ip dosed albino CF-1 mouse assessed as protection against maximal electroshock-induced seizures after 4 hrs; type: functional; conditions: albino CF-1, ip, read-out: MED
In short: (§3)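 Male CF-1 albino mice (18–25 g) dosed i.p. at 30, 100 and 300 mg/kg as suspension in 0.5% methyl cellulose. 60 Hz alternating current, 50 mA, delivered 0.2 s via corneal electrodes primed with 0.5% tetracaine HCl electrolyte. Protection = abolition of hind limb tonic extensor component. Value reported is the minimum dose active in half or more of mice.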

Mus musculus [4] = experiment: Anticonvulsant activity in ip dosed albino CF-1 mouse assessed as protection against maximal electroshock-induced seizures after 0.5 hrs; type: functional; conditions: albino CF-1, ip, read-out: MED; in short: as §1
Mus musculus [5] = experiment: Anticonvulsant activity in albino CF-1 mouse assessed as protection against subcutaneous metrazol-induced seizure at 300 mg/kg, ip after 0.5 hrs; type: functional, organism-based; parameters: dose 300 mg/kg; in short: as §2
Mus musculus [6] = experiment: Neurotoxicity in albino CF-1 mouse assessed as minimum motor impairment at 300 mg/kg, ip after 4 hrs by rotarod test; type: toxicity, organism-based; parameters: dose 300 mg/kg, route intraperitoneal; conditions: in vivo
In short: (§4)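 Minimal motor impairment assessed in male CF-1 albino mice (18–25 g) at 0.5 and 4 h after i.p. doses of 30, 100 and 300 mg/kg, given in 0.5% methyl cellulose. Minimum dose toxic in half or more of mice recorded.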

Mus musculus [7] = experiment: Anticonvulsant activity in ip dosed albino CF-1 mouse assessed as protection against subcutaneous metrazol-induced seizures after 0.5 hrs; type: functional; conditions: albino CF-1, 0.5 h, read-out: MED
In short: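 Male CF-1 mice (18–25 g) were given compound i.p. at 30, 100 or 300 mg/kg, suspended in 0.5% methyl cellulose. Metrazol was injected subcutaneously into a loose skin fold at the neck midline, at the dose that induces convulsions in 97% of animals. Mice were isolated and watched for 30 min for absence of seizure. The value reported is the minimum dose active in half or more of mice.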

Mus musculus [8] = experiment: Neurotoxicity in albino CF-1 mouse assessed as minimum motor impairment at 300 mg/kg, ip after 0.5 hrs by rotarod test; type: toxicity, organism-based; parameters: dose 300 mg/kg, route intraperitoneal; conditions: in vivo; in short: as §4
Mus musculus [9] = experiment: Anticonvulsant activity in albino CF-1 mouse assessed as protection against maximal electroshock-induced seizures at 300 mg/kg, ip after 0.5 hrs; type: functional, organism-based; parameters: dose 300 mg/kg; in short: as §3
Mus musculus [10] = experiment: Anticonvulsant activity in albino CF-1 mouse assessed as protection against maximal electroshock-induced seizures at 300 mg/kg, ip after 4 hrs; type: functional, organism-based; parameters: dose 300 mg/kg; in short: as §3
Mus musculus [11] = experiment: Anticonvulsant activity in albino CF-1 mouse assessed as protection against maximal electroshock-induced seizures at 300 mg/kg, ip after 2 hrs; type: functional, organism-based; parameters: dose 300 mg/kg; in short: as §3
Mus musculus [12] = experiment: Anticonvulsant activity in albino CF-1 mouse assessed as protection against 6 Hz psychomotor seizure at 100 mg/kg, ip after 0.5 hrs by minimal clonic seizure test; type: functional; conditions: route intraperitoneal
In short: (§5)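 Male CF-1 albino mice (18–25 g) given compound i.p., suspended in 0.5% methyl cellulose, 100 mg/kg in screen. Four mice per time point challenged at 0.25, 0.5, 1.0, 2.0 and 4.0 h via corneal electrodes (32 mA, 3 s, 6 Hz). Protection = absence of psychomotor seizure (minimal clonic phase, automatistic behaviours). Scored as animals protected/tested.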

Mus musculus [13] = experiment: Anticonvulsant activity in albino CF-1 mouse assessed as protection against 6 Hz psychomotor seizure at 100 mg/kg, ip after 4 hrs by minimal clonic seizure test; type: functional, organism-based; parameters: dose 100 mg/kg; in short: as §5
Mus musculus [14] = experiment: Anticonvulsant activity in albino CF-1 mouse assessed as protection against 6 Hz psychomotor seizure at 100 mg/kg, ip after 2 hrs by minimal clonic seizure test; type: functional; in short: as §5
Mus musculus [15] = experiment: Anticonvulsant activity in albino CF-1 mouse assessed as protection against 6 Hz psychomotor seizure at 100 mg/kg, ip after 0.25 hrs by minimal clonic seizure test; type: functional; in short: as §5
Mus musculus [16] = experiment: Anticonvulsant activity in albino CF-1 mouse assessed as protection against 6 Hz psychomotor seizure at 100 mg/kg, ip after 1 hr by minimal clonic seizure test; type: functional; in short: as §5
[17] = Octanol-phosphate buffer partition coefficient, log P of the compound at 5 mg after 24 hrs by UV spectroscopic analysis; type: physicochemical
In short: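 5 mg compound added to 10 mL octanol plus 10 mL phosphate buffer in a stoppered tube. Mixture shaken mechanically 24 h at room temperature, then left 6 h in a separating funnel to equilibrate.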

logP at 24 h [17]	SMILES	minimal effective dose (Mus musculus [1]) [mg/kg]	Activity (Mus musculus [2])	minimal effective dose (Mus musculus [3]) [mg/kg]	minimal effective dose (Mus musculus [4]) [mg/kg]	Activity (Mus musculus [5])	Activity (Mus musculus [6])	minimal effective dose (Mus musculus [7]) [mg/kg]	Activity (Mus musculus [8])	Activity (Mus musculus [9])	Activity (Mus musculus [10])	Activity (Mus musculus [11])	Activity (Mus musculus [12]) [%]	Activity (Mus musculus [13])	Activity (Mus musculus [14])	Activity (Mus musculus [15])	Activity (Mus musculus [16])
	O=C1NC(=O)C(c2ccccc2)(c2ccccc2)N1 [PHENYTOIN]	30	inactive	30	30	inactive											
	CCCC(CCC)C(=O)[O-].[Na+] [VALPROATE SODIUM]		inactive				Non-toxic	300	Non-toxic	inactive	inactive	inactive					
6.53	S=C(N/N=C/c1ccc(Oc2ccc(Br)cc2)cc1)Nc1ccc(Br)cc1		inactive	300		inactive	Non-toxic		Non-toxic	inactive		inactive	75	inactive	inactive	inactive	inactive
